Results from ChEMBL document CHEMBL5096187, “Efficient Synthesis and Bioevaluation of Novel Dual Tubulin/Histone Deacetylase 3 Inhibitors as Potential Anticancer Agents” (J Med Chem, 2021).

Tests used:
HCT-116 = assay: Antiproliferative activity against human HCT-116 cells assessed as inhibition of cell viability measured for 48 hrs by microplate reader based MTT assay; type: functional; details: HCT-116, 48 h
Method in brief: (§1)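 Cells grown in RPMI-1640 with 10% FBS and seeded at 5000 cells/well. After overnight attachment, compound was added in medium with 0.1% DMSO for 48 h at 37 °C. Read-out was MTT for HCT-116, B16-F10 and A549, and CCK-8 for Jurkat (0.5 mg/mL, 4 h), with absorbance at 570 nm. IC50 from nonlinear regression; at least three independent experiments.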

B16-F10 = assay: Antiproliferative activity against mouse B16-F10 cells assessed as inhibition of cell viability measured for 48 hrs by microplate reader based MTT assay; type: functional; details: B16-F10, 48 h; method in brief: as §1
Jurkat = assay: Antiproliferative activity against human Jurkat cells assessed as inhibition of cell viability measured for 48 hrs by microplate reader based CCK-8 assay; type: functional
A549 = assay: Antiproliferative activity against human A549 cells assessed as inhibition of cell viability measured for 48 hrs by microplate reader based CCK-8 assay; type: functional; details: A549, 48 h
Histone deacetylase 1 = Histone deacetylase 1 (Homo sapiens, UniProt Q13547); assay: Inhibition of full length recombinant human HDAC1 (1 to 482 residues) expressed in Baculovirus system using Ac-Leu-Gly-Lys (Ac)-AMC as substrate pretreated for 5 mins followed by substrate addition and measured after 30 mins
Sequence of Histone deacetylase 1 (Q13547 whole entry, the tested form may be a part): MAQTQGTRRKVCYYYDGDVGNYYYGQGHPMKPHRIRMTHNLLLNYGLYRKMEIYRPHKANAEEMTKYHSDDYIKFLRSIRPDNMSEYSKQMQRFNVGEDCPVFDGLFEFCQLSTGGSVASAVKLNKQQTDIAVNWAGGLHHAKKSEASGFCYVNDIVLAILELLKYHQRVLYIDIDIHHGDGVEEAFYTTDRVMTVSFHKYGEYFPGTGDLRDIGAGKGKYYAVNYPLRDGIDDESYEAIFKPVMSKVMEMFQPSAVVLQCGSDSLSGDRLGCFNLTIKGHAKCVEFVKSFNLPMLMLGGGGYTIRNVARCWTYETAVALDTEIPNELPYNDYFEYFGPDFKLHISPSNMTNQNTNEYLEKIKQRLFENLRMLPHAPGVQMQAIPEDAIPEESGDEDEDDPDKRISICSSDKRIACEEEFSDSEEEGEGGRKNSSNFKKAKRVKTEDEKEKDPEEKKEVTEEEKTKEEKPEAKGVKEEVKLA

Histone deacetylase 3 = Histone deacetylase 3 (Homo sapiens, UniProt O15379); assay: Inhibition of recombinant HDAC3 (unknown origin) using Ac-Leu-Gly-Lys (Ac)-AMC as substrate pretreated for 5 mins followed by substrate addition and measured after 30 mins
Sequence of Histone deacetylase 3 (O15379 whole entry, the tested form may be a part): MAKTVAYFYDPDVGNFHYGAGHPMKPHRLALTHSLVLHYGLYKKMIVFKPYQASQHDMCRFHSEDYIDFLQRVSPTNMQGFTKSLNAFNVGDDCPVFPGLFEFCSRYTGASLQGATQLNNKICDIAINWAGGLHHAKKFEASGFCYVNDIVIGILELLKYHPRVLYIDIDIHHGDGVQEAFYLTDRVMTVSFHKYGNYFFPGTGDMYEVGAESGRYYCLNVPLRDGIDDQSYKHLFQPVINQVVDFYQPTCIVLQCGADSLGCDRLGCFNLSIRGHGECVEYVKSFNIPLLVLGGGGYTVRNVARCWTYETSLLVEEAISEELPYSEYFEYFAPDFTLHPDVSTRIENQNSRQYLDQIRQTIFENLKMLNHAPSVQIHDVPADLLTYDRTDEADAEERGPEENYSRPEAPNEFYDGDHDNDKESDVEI

[1] = target: T1, Protein deacetylase HDAC6 (Homo sapiens, UniProt Q9UBN7); assay: Inhibition of full length N-terminal GST-tagged human recombinant HDAC6 (1 to 1215 residues) expressed in Baculovirus infected Sf9 cells using Ac-Leu-Gly-Lys (Ac)-AMC as substrate pretreated for 5 mins followed by substrate addition and measured after 30 mins
T1 sequence (Q9UBN7 whole entry): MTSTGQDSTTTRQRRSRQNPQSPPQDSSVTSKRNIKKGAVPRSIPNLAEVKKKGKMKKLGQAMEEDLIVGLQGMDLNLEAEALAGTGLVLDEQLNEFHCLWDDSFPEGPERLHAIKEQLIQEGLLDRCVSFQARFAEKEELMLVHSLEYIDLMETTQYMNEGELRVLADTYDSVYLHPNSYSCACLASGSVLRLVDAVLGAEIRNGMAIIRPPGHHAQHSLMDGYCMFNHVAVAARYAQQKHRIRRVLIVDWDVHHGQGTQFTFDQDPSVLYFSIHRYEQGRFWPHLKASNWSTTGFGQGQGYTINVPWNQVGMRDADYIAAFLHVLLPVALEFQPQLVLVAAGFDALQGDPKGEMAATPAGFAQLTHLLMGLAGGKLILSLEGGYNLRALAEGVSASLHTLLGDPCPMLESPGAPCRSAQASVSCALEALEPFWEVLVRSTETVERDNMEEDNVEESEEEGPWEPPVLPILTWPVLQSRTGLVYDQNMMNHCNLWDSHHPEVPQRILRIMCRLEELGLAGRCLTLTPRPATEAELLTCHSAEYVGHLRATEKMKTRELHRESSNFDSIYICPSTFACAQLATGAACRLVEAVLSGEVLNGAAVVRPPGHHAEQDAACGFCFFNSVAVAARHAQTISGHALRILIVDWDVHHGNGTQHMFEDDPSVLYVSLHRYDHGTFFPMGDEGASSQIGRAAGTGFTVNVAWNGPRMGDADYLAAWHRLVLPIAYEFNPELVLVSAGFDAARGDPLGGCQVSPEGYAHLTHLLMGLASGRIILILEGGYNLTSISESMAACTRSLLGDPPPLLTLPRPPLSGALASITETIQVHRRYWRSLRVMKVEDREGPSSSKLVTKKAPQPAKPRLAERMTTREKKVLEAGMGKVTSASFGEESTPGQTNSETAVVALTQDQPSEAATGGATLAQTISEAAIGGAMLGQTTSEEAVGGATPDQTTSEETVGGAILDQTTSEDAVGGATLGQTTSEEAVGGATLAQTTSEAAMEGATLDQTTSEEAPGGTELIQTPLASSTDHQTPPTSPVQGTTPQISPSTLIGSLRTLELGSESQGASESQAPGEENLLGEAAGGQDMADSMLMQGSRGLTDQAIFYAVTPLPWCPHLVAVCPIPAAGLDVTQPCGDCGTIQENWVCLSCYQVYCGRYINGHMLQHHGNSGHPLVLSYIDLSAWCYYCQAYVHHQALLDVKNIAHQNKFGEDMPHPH
Method in brief: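 HDAC6 at 15 ng/well in Tris buffer pH 8.0 with MgCl2, BSA, NaCl and KCl. Ten 3-fold dilutions preincubated 5 min at room temperature, then 10 μM Ac-Leu-Gly-Lys(Ac)-AMC for 30 min at 37 °C. IC50 by normalized dose–response nonlinear fit; performed at least three times.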

Histone deacetylase 7 = target: T2, Histone deacetylase 7 (Homo sapiens, UniProt Q8WUI4); assay: Inhibition of full length N-terminal GST-tagged human recombinant HDAC7 (501 to 952 residues) expressed in Baculovirus system using Ac-Leu-Gly-Lys (Ac)-AMC as substrate pretreated for 5 mins followed by substrate addition and measured after 30 mins
T2 sequence (Q8WUI4 whole entry): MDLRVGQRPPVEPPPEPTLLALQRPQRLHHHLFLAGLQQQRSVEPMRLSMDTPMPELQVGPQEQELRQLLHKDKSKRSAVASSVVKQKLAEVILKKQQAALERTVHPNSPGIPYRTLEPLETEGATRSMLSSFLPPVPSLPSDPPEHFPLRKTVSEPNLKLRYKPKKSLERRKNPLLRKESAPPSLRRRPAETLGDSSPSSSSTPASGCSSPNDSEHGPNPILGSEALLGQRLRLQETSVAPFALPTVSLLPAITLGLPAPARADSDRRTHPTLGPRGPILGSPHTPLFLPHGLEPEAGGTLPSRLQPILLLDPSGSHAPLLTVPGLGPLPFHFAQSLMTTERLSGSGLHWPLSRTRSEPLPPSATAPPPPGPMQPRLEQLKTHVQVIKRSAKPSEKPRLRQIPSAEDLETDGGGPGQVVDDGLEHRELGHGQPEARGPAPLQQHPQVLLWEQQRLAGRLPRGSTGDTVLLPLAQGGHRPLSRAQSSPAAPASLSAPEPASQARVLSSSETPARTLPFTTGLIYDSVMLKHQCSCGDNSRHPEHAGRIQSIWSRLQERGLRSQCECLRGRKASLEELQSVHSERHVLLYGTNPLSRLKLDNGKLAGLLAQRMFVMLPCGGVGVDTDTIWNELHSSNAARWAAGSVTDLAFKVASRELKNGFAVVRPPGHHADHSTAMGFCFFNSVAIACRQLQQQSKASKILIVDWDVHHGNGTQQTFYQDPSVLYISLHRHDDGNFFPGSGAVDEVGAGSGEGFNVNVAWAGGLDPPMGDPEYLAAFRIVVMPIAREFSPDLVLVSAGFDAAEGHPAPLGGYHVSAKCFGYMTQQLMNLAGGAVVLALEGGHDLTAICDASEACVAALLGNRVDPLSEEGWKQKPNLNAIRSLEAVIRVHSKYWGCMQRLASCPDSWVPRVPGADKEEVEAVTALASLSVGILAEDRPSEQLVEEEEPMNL

Histone deacetylase 8 = target: T3, Histone deacetylase 8 (Homo sapiens, UniProt Q9BY41); assay: Inhibition of full length C-terminal his-tagged human recombinant HDAC8 ([…]) expressed in baculovirus in Sf9 insect cells using Ac-Leu-Gly-Lys (Tfa)-AMC as substrate pretreated for 5 mins followed by substrate addition and measured after 30 mins
T3 sequence (Q9BY41 whole entry): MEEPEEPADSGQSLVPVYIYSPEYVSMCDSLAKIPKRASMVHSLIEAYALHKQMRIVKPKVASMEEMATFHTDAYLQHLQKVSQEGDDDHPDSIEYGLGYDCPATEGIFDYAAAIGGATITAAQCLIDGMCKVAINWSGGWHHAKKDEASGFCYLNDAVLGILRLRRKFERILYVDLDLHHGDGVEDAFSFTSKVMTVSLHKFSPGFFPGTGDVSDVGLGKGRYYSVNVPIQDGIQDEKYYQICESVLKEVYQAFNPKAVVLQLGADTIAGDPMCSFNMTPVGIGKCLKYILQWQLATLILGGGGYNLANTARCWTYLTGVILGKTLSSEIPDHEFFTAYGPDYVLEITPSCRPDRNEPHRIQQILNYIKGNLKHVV

Tubulin (Sus scrofa) = Tubulin (Sus scrofa) (UniProt P02554+P02550); assay: Inhibition of pig brain tubulin polymerization at 10 uM measured after 20 mins by spectrometric method relative to control
Sequence of Tubulin (Sus scrofa) (P02550 whole entry, looked up): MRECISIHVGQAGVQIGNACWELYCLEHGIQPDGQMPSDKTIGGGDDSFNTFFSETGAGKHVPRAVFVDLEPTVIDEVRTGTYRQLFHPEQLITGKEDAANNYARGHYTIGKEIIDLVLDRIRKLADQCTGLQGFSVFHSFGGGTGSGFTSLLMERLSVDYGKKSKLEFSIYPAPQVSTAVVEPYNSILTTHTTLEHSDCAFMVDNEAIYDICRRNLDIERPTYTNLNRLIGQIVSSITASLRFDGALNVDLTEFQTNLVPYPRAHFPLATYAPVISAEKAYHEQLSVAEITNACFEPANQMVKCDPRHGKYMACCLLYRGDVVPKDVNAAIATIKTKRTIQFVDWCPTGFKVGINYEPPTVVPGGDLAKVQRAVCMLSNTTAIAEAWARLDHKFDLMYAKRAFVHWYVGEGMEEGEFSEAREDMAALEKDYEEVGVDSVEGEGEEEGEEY
Sequence of Tubulin (Sus scrofa) (P02554 whole entry, looked up): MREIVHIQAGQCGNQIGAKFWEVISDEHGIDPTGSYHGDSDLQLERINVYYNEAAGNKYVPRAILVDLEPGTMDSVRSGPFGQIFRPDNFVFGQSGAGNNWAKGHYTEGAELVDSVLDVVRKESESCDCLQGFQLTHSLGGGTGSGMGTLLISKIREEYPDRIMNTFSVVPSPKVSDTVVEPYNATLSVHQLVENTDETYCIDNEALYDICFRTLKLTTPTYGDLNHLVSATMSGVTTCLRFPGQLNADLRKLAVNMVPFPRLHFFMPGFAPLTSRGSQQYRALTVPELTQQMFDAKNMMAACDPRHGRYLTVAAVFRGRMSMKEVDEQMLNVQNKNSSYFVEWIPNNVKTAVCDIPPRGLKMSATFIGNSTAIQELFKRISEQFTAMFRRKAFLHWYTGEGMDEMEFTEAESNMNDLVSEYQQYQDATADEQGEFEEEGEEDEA
Method in brief: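 Pig brain tubulin was purified by three assembly/disassembly cycles and then phosphocellulose chromatography. Compound at 10 μM in PEM buffer with 1 mM GTP and 5% glycerol at 37 °C. Polymerization followed at 340 nm; inhibition taken at 20 min versus vehicle control.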

[2] = Antiproliferative activity against human YCC-11 cells assessed as inhibition of cell viability; type: functional, cell-based
[3] = Antiproliferative activity against human YCC3/7 cells assessed as inhibition of cell viability; type: functional, cell-based
[4] = target: T4, Protein deacetylase HDAC6 (Homo sapiens) (UniProt Q9UBN7); assay: Inhibition of recombinant HDAC6 (unknown origin) at 1 uM relative to control
T4 sequence (whole entry): T1 sequence (Q9UBN7 whole entry)
Method in brief: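 Single-point test at 1 μM against recombinant HDAC6 (15 ng/well) in 25 mM Tris pH 8.0, 1 mM MgCl₂, 0.1 mg/mL BSA, 137 mM NaCl, 2.7 mM KCl. Compound preincubated 5 min at room temperature, then Ac-Leu-Gly-Lys(Ac)-AMC 10 μM, 30 min at 37 °C. Trypsin/TSA developer 30 min. Fluorescence read at ex 350−360/em 450−460 nm.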

| IC50 (HCT-116) [µM] | IC50 (B16-F10) [µM] | IC50 (Jurkat) [µM] | IC50 (A549) [µM] | IC50 (Histone deacetylase 1) [µM] | IC50 (Histone deacetylase 3) [µM] | IC50 [1] [µM] | IC50 (Histone deacetylase 7) [µM] | IC50 (Histone deacetylase 8) [µM] | inhibition (Tubulin (Sus scrofa)) [%] | inhibition [4] [%] | Structure (SMILES) | IC50 [2] [µM] | IC50 [3] [µM] |
| --- | --- | --- | --- | --- | --- | --- | --- | --- | --- | --- | --- | --- | --- |
| 0.87 | 3.95 | 0.26 | 2.98 | 14.4 | 3.96 | 30.2 | 43 | 0.8 | 67 |  | COc1cc(C(=O)c2csc(-c3ccc(NC(=O)/C=C/C(=O)Nc4ccccc4N)cc3)n2)cc(OC)c1OC |  |  |
| 0.1 | 3.83 | 0.53 | 1.93 | 6.27 | 9.56 | 1.15 |  | 8.84 | 39 | > 50 | COc1cc(C(=O)c2csc(-c3ccc(OCCCC(=O)NO)cc3)n2)cc(OC)c1OC | 0.92 | 1.28 |
| 0.1 | 1.38 | 0.02 | 0.75 | 8.49 | 19.1 | 1.59 |  | 2.71 | 47 | > 50 | COc1cc(C(=O)c2csc(-c3ccc(/C=C/C(=O)NO)cc3)n2)cc(OC)c1OC | 4.09 | 6.14 |
